# In the library only some 4.7% were active in any assay of this set; here they are far more common.
# GAA850 FXN act – frataxin GAA850 promoter activation; HEK293 lucGAA850 FXN promoter luciferase reporter, 24 h; percent of 10 µM SAHA response; activation, % at 6 µM; 360,000 compounds, 0.56% hits; AID 540364;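 active = activation above the average of all compounds screened plus 3 SD, cutoff fixed separately per campaign, cut at about 7.5% in these data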
# MC4R antagonist – blocks human MC4R cAMP signaling; P32245; MC4R-expressing cells, MTII-stimulated cAMP, LANCE TR-FRET; inhibition, % at 6.5 µM; 360,000 compounds, 0.48% hits;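 active = inhibition above its plate's cutoff, the mean of tested wells on that plate plus 3 SD, cut at about 29% in these data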
#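 Test system: U2OS cells stably expressing human melanocortin 4 receptor (MC4R); also added: Melanotan II challenge; compound: 6.5 µM single dose; timing: 30-min compound preincubation, 1-h Melanotan II challenge, 1-h detection, room temperature; signal: Eu-cAMP/anti-cAMP TR-FRET, emission 671 nm; repeats: one well per compound, no replicates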
# AHR act – activates the human aryl hydrocarbon receptor; 320,000 compounds, 2.5% hits; AHR-responsive luciferase reporter cells, luminescence; P35869; activation, % at 5 µM; in the data active = activation above about 47%
# Target sequence (P35869 whole entry, looked up): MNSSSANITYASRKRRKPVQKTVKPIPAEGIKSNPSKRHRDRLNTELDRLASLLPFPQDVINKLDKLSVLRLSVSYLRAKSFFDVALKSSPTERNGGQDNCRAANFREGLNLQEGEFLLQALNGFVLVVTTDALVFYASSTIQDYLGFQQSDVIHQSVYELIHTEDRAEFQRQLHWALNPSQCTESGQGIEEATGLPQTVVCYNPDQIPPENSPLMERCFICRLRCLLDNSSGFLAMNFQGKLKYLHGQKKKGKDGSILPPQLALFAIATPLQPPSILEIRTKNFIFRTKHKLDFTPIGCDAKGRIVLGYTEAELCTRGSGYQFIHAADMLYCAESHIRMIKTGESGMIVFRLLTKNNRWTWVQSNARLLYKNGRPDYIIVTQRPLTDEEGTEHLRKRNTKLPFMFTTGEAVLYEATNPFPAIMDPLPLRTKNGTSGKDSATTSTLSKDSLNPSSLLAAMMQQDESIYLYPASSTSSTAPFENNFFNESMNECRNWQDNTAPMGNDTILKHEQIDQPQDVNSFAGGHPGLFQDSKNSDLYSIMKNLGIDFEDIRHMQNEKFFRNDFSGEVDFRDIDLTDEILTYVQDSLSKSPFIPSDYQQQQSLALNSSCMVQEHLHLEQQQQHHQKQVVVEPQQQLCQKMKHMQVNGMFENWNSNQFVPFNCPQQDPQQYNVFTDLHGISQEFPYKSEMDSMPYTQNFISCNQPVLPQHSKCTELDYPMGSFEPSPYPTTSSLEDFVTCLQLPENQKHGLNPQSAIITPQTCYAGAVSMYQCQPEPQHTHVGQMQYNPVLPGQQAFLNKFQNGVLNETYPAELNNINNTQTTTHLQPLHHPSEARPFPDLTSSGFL
# MC4R barr agon – human MC4R agonism via beta-arrestin | 360,000 compounds, 0.98% hits | P32245 | AID 540308 | activation, % at 8.9 µM | U2OS MC4R beta-arrestin complementation, luminescence; percent of melanotan II response, DMSO zero;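 active = activation above a per-plate cutoff, the mean activation of sample wells on that plate plus 3 SD, cut at about 8% in these data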
# m5-HT2A agonist – agonists of mouse serotonin 5-HT2A receptor (HTR2A); P35363; CHO-K1 mHTR2A beta-arrestin complementation, luminescence; percent of 30 µM serotonin response; activation, % at 7.6 µM; 360,000 compounds, 0.66% hits;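 active = activation above a run cutoff, the mean activation of all tested compounds plus 3 SD, cut at about 14% in these data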
# Numbers stand for hits; i = inactive; nt = no result given.
SMILES,GAA850 FXN act,MC4R antagonist,AHR act,MC4R barr agon,m5-HT2A agonist
CCOC(=O)c1ccc2nc3c(cc2c1)CCS3,12,i,i,i,i
CCOC(=O)C1=C(N)Oc2ccc3ccccc3c2C1c1cccnc1 (centres undefined),i,i,i,i,i
O=C(Nc1ccccc1)c1cc([N+](=O)[O-])ccc1NC1CCCCC1,i,i,52,i,i
Cc1ccc(NC(=O)c2ccc(C#CC3(O)CCCCC3)cc2)cc1C,i,i,i,9.0,i
C=CCc1c(C)nc(-c2ccccc2)nc1N/N=C(\C)c1ccc(N)cc1,i,i,51,i,i
O=C(c1ccc2c(c1)OCO2)C1CCCN(Cc2cccn2-c2cccnc2)C1 (centres undefined),i,i,49,i,i
COCCn1c(=NC(=O)CCS(=O)(=O)c2ccccc2)sc2c(OC)ccc(OC)c21,i,i,51,i,i
COc1ccccc1C1(O)CCN(CC(=O)Nc2nc(-c3ccccc3)cs2)CC1,i,i,i,i,i
Cc1nc2c(-c3ccc(Cl)cc3)cnn2c2c1CCC2,i,i,74.5,i,i
O=C(NCc1cccnc1)c1cc(Cl)ccc1[N+](=O)[O-],i,i,74,i,i
Clc1ccc(-c2nc(-c3ccccn3)no2)cc1Cl,i,i,72,i,i
N#Cc1ccc(S(=O)(=O)N2CCC(C(=O)N3CCN(Cc4ccc5c(c4)OCO5)CC3)CC2)cc1,i,i,i,i,i
O=C(N/C(=C/c1ccc(Cl)cc1)c1nc2ccccc2[nH]1)c1ccco1,i,i,70,i,i
COc1cc(/C=C(\C#N)C(=O)Nc2cccc3ncccc23)cc(OC)c1OC,i,i,i,i,i
O=C1C=C(c2ccc(F)nc2)C[C@@H](c2ccc3c(c2)OCO3)C1,i,i,58,i,i
COc1ccc(NC(=O)c2cc(-c3ccccn3)nc3ccccc23)c(OC)c1,i,i,i,i,i
COc1cc(OC)cc(C(=O)Nc2ccc(NC(=O)c3ccco3)c(Cl)c2)c1,i,i,i,i,i
Nc1nc(N)c(C=Nc2ccc(Br)cc2)c(Nc2ccc(Br)cc2)n1,i,i,99,i,i
CC(=O)C1=C(O)C(=O)N(CCc2ccccc2)C1c1ccccc1[N+](=O)[O-] (centres undefined),i,i,49,i,i
O=C(NCCCNc1ccc([N+](=O)[O-])cc1)C(F)(F)F,i,i,i,i,i
COc1ccc(CCn2c(C)cc(C(=O)CN3C(=O)C(=O)N(Cc4ccco4)C3=O)c2C)cc1,i,i,i,i,i
COc1ccc(Cl)c2sc(N(CCN(C)C)C(=O)CCS(=O)(=O)c3ccc(C)cc3)nc12,i,i,i,i,i
CC(C)(C)c1ccc(O)c(N)c1,nt,nt,48,nt,nt
COc1ccc(C[C@H]2CN3C(=NC[C@@H]3Cc3ccc(O)cc3)N2CCNC(=O)c2ccc(C)c(Br)c2)cc1,i,i,i,i,i
CNC(=O)C(=O)Nc1cc2c3c(c1)C(C)C(=O)N3CCC2 (centres undefined),i,i,i,i,i
SMILES,GAA850 FXN act,MC4R antagonist,AHR act,MC4R barr agon,m5-HT2A agonist
Cc1ccc(Nc2ncnc(-n3cccc3)n2)cc1Cl,i,i,58,i,i
O=C(Cn1c(=S)[nH]c2ccccc2c1=O)NCCc1ccccc1,i,i,79,i,i
CNc1cncc(-c2ccc(F)cc2F)n1,i,i,nt,i,i
O=C(NCCc1ccccc1)c1cc(S(=O)(=O)N2CCCCC2)c[nH]1,i,i,nt,i,i
Cc1nc(SCC(=O)c2cc(C)n(C3CC3)c2C)c2ccccc2n1,i,i,nt,i,i
Cc1nc([N+](=O)[O-])c(Sc2nc3ccccc3n2C)n1Cc1ccccc1,i,i,i,i,i
Cn1c(=O)n(CCOc2ccc(Cl)cc2Cl)c2ccccc21,i,i,i,i,i
COc1ccccc1NC(=O)NC(=O)N(C(C)C)S(C)(=O)=O,i,i,60,i,i
Cc1ccc(C(=O)NC(C)c2ccc(-n3ccnc3)cc2)c(C)c1 (centres undefined),i,i,i,i,i
Cc1nc2cc(NS(=O)(=O)c3ccccc3F)ccc2s1,i,i,i,i,i
Cc1ccc(C(=O)NNC(=O)c2ccc(S(=O)(=O)N(C)c3ccccc3)cc2)cc1,i,i,nt,i,i
COc1cccc(-c2nn(C)c3sc(C(=O)NCc4ccc5c(c4)OCO5)cc23)c1,i,i,50,i,i
Cc1cccc(-n2c(CCc3ccccc3)nnc2SCC(=O)c2ccccc2)c1,i,i,i,8.3,i
Cc1ccc(NC(=O)c2ccc3nc[nH]c3c2)c(O)c1,i,i,65.3,i,i
O=C1c2ccccc2C(=O)N1OCc1ccc(Cl)cc1,i,i,51,i,i
Cc1ccccc1NC(=O)C1C2/C=C\CCCCC21 (centres undefined),i,i,i,8.8,i
COC(=O)c1c(C)[nH]c(C(=O)COc2ccc3ccc(=O)oc3c2)c1C,i,i,i,i,i
CC1CCCCN1C(=O)CN1C(=O)NC2(CCCCC2C)C1=O (centres undefined),i,i,i,i,i
Cn1cc(/C=C/c2cc[n+](C)cc2)c2cc(Cl)ccc21,i,i,47.3,i,i
O=C(NCCN1CCN(c2ccccc2)CC1)C1CCN(S(=O)(=O)c2cccs2)CC1,i,i,nt,i,i
O=C(CCc1c[nH]c2ccccc12)N/N=C/c1ccc2c(c1)OCO2,i,i,53,i,i
CCOc1ccccc1C(=O)NC(C)c1ccc(-n2ccnc2)cc1 (centres undefined),i,i,64.7,i,i
Cc1c(NS(=O)(=O)c2cc(C(=O)NCc3cccnc3)cc(Cl)c2Cl)c(=O)n(-c2ccccc2)n1C,i,i,60,i,i
Cc1ccc(NC(=S)NC(=O)C2CCCC2)c(Br)c1,i,i,i,i,i
Fc1ccc(N=c2ssnc2Cl)c(F)c1,i,29,i,i,i
SMILES,GAA850 FXN act,MC4R antagonist,AHR act,MC4R barr agon,m5-HT2A agonist
N#Cc1c(NC(=O)c2ccc(Cn3cc(Br)cn3)o2)sc2c1CCCCCC2,i,i,70,i,i
Cc1ccc(C)c(C(=O)NC(C)c2ccc(-n3ccnc3)cc2)c1 (centres undefined),i,i,78,i,i
COc1ccc(NC(=O)CN(C)C(=O)c2cccc(S(=O)(=O)N3CCN(c4ccc(F)cc4)CC3)c2)cc1,i,i,nt,i,i
Cc1ccc(C(=O)O)cc1-c1ccc(/C=C2\SC(=O)N(CC(=O)Nc3ccccc3)C2=O)o1,i,32,i,i,i
N=C(N)c1ccc(Cl)cc1,i,i,52,i,i
c1ccc(-c2ccc(CN3CCN(c4ncccn4)CC3)cc2)cc1,i,i,i,i,16
Cc1cc2n(n1)SC(Nc1cc(Cl)ccc1Cl)N2 (centres undefined),i,i,63,i,i
O=C(CSc1nc2ccccc2c(=O)[nH]1)Nc1ccc(Br)cc1,i,i,i,i,i
COc1cccc(C(=O)Nc2ccc(C(F)(F)F)n(C)c2=O)c1,i,i,56,i,i

# Screening results (PubChem)
